Screening data as filed in PubChem.
Shown are actives, neighbours in structure and some others; about 1.9% of the full set was active somewhere.
MIN6 prolif: MIN6 beta-cell proliferation induction; AID 2380; 0.29% of 330,000 active; MIN6 cells proliferation, ATPlite luminescence, 48 h; cells starved in 0.2% serum; 100% = growth in 10% serum; proliferation, % at 10 µM;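 active = compounds whose signal lies at least 3.5 SD above the mean of all wells on their plate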
NR1D1 modulator: modulators of human Rev-erb alpha DNA binding | P20393 | 0.79% of 370,000 active | activity, % at 10 µM | Rev-erbα–FITC-DNA binding, fluorescence polarization, 90 min;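 active = activity above about 14%, limit read from the data; passing the limit was not always enough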
Rce1 inhib: blocks yeast Ras-converting enzyme; Q03530; yeast membranes, quenched prenylated peptide cleavage fluorescence; calls only; 0.27% of 290,000 active; AID 2563;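 active = fall in fluorescence gain of 50% or more versus controls, with final raw signal at or below 3038400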
Target sequence (Q03530 whole entry, looked up): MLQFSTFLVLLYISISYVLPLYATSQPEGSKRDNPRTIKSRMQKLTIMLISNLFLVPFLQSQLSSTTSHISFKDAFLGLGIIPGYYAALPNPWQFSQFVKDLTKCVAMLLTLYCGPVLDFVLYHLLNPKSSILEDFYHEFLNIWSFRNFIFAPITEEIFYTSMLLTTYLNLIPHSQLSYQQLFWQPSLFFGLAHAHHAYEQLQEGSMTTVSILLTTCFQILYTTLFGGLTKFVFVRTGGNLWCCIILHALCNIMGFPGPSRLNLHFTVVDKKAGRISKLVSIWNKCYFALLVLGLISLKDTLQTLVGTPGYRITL
UCH37 DUB inh: blocks the human deubiquitinase UCH37; AID 588478; Q9Y5K5; purified proteasome/UCH37, Ub-AMC cleavage fluorescence; 0.33% of 330,000 active; inhibition, % (concentration not given with the values);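 active = mean inhibition over replicate wells above about 20%, limit read from the data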
Target sequence (Q9Y5K5 whole entry, looked up): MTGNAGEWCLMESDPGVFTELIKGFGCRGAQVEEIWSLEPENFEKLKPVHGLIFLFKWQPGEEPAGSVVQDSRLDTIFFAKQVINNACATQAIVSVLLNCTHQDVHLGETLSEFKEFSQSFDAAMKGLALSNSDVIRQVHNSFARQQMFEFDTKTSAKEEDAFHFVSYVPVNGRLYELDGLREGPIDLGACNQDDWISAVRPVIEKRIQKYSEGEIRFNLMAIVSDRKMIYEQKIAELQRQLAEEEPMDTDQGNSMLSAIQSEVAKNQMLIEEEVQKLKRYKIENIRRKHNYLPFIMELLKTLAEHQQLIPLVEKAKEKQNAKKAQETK
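Material: human UCH37 enzyme supplied as purified proteasome complex. Measure: % inhibition of Ub-AMC cleavage fluorescence. Medium: pH 7.4 Tris-HCl (50 mM) with ovalbumin, ATP-MgCl2, DTT. Times: 30 min preincubation with enzyme, 25 min cleavage at room temperature. Detection: AMC fluorescence intensity at 355/460 nm.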
PG9 Ab binder: small molecules binding HIV-1 gp120 antibody PG9; TR-FRET gp120-PG9 antibody binding; inhibition, % at 6.7 µM; 0.43% of 360,000 active; AID 624416; in the data active = inhibition above about 8.5%
Yeast superoxide: lowers age-related superoxide in aged yeast cells; S. cerevisiae aged cells, superoxide DHE fluorescence; active compounds read low; superoxide response (% of plate mean), % at 10 µM; 0.18% of 330,000 active;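 active = superoxide response under a set limit, about three screen SD below normal, cut at about 65% in these data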;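 note: yeast aged for seven days with compound at 30 °C before DHE staining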
PG9 bind confirm: confirmation of small molecules binding HIV-1 gp120 antibody PG9 | inhibition, % at 6.7 µM | shares compounds with PG9 Ab binder | TR-FRET PG9 antibody binding, biochemical | 90% of 1,500 active; in the data active = inhibition above about 9%
PGV04 counter: binds control antibody PGV04 in PG9 binder counter-screen; shares compounds with PG9 Ab binder; TR-FRET PGV04 antibody-gp120 binding, biochemical; inhibition, % at 6.7 µM; 95% of 1,500 active; in the data active = inhibition above about 9.5%
PG9 binder DR: small molecules binding HIV-1 gp120 antibody PG9 | IC50, µM | shares compounds with PG9 Ab binder | AID 651848 | 95 tested, under 10 active | TR-FRET PG9 antibody-gp120 binding inhibition; in the data active = IC50 below about 10 µM
PGV04 DR counter: binds control antibody PGV04 in PG9 counter-screen | shares compounds with PG9 Ab binder | TR-FRET binding to control antibody PGV04 | IC50, µM | 20% of 95 active
PG126 DR counter: PG126 binding, dose response counter-screen; shares compounds with PG9 Ab binder; TR-FRET binding to antibody PG126, counterscreen; IC50, µM; 20% of 95 active; AID 651939
Numbers stand for hits; i = inactive; nt = no result given. Cut-off read from the data, not from the text of the source, unless noted: active = IC50 below about 9 µM; inactive = the rest.

SMILES	MIN6 prolif	NR1D1 modulator	Rce1 inhib	UCH37 DUB inh	PG9 Ab binder	Yeast superoxide	PG9 bind confirm	PGV04 counter	others
COc1ccc(C(=O)COC(=O)c2ccc(N(C)C)cc2)cc1	i	i	i	i	15	i	23	26
O=C(NN=C1CC2CCC1C2)c1cc2ccccc2cc1O (centres undefined)	nt	nt	nt	i	nt	nt	nt	nt
O=C(COC(=O)c1ccc(Br)o1)Nc1ncc(Cl)cc1Cl	i	i	i	i	i	i	nt	nt
CCC(=O)c1cn(CC(=O)Nc2ccccc2)c2ccccc12	i	i	i	i	i	i	nt	nt
Cc1cc(-c2ccc(C=Nn3cnnc3)o2)c([N+](=O)[O-])cc1C	nt	nt	nt	i	nt	nt	nt	nt
Oc1ccc(N=Nc2c(O)ccc3ccccc23)cc1	i	i	i	i	i	i	nt	nt
O=C(NN=Cc1cccc(OC(=O)c2ccco2)c1)c1ccc2c(c1)OCO2	nt	nt	nt	i	nt	nt	nt	nt
NC(=O)c1nn(-c2ccccc2)nc1NC(=O)CN1CCCC1	i	i	i	i	i	i	nt	nt
O=C(CNC(=O)c1cccc(F)c1)NN=Cc1cccnc1	nt	nt	nt	i	nt	nt	nt	nt
COc1c(N2CCN[C@H](C)C2)c(F)cc2c(=O)c(C(=O)O)cn(C3CC3)c12	i	nt	i	i	nt	i	nt	nt
CC(=O)Nc1c(C(=O)C2CC2)oc2ccccc12	i	i	i	i	nt	i	nt	nt
S=c1[nH]nc(-c2ccccn2)n1N=Cc1c(Cl)cccc1Cl	nt	nt	nt	i	nt	nt	nt	nt
CCN(CC)CCCN1C(=O)C(O)=C(C(=O)c2cc3ccccc3o2)C1c1ccccn1 (centres undefined)	i	i	nt	i	25	i	55	72
O=C(O)CSc1c2c(nc3cc(C(=O)Nc4cccc(C(F)(F)F)c4)ccc13)CCC2	i	i	i	i	16	i	33	54
CCOC(=O)C(=NO)C1=NC(C)(C)Cc2ccccc21	nt	nt	nt	i	nt	nt	nt	nt
COC(=O)Nc1nc(-c2ccccc2)c(C(=O)c2ccccc2)s1	i	i	i	i	20	i	19	19	PG9 binder DR=i;PGV04 DR counter=i;PG126 DR counter=i
CCCOc1ccc(C2C(C(=O)c3ccc(C)o3)=C(O)C(=O)N2Cc2ccco2)cc1 (centres undefined)	i	i	i	i	14	i	16	21
COc1cccc(C2C(C(=O)c3cc4ccccc4o3)=C(O)C(=O)N2c2cc(C)on2)c1 (centres undefined)	i	i	i	i	20	i	17	25
CCc1cc2cc(C(=O)N3CCN(c4ccccc4)CC3)sc2s1	i	i	i	i	20	i	36	40
COc1cccc(OCc2nn3c(=O)c(-c4ccccc4)nnc3s2)c1	nt	i	i	i	12	i	19	35
Cc1ccc(C(=O)C2=C(O)C(=O)N(Cc3cccnc3)C2c2ccc(Cl)cc2)o1 (centres undefined)	i	i	i	i	19	i	27	36
COc1cccc(C(=O)Nc2cc(C(=O)NCc3ccc(C)cc3)ccc2N2CCC3(CC2)CC(c2ccccc2)=NO3)c1	i	i	i	i	11	i	i	i
CCN(CC)c1ccc(C=Nn2nnnc2N)c(O)c1	nt	nt	nt	i	nt	nt	nt	nt
S=c1nc[nH]c2c1[nH]c1ccccc12	i	i	i	i	79	i	48	29	PG9 binder DR=i;PGV04 DR counter=i;PG126 DR counter=i
COc1cc(CC(=O)Nc2sc3c(c2C(N)=O)CCCC3)cc(OC)c1OC	i	i	i	i	9.3	i	17	23
SMILES	MIN6 prolif	NR1D1 modulator	Rce1 inhib	UCH37 DUB inh	PG9 Ab binder	Yeast superoxide	PG9 bind confirm	PGV04 counter	others
O=c1ccc(-c2ccc(S(=O)(=O)N3CCCCC3)o2)n[nH]1	i	i	i	i	i	i	nt	nt
Cc1ccc2nc(N=C(N)NC(=O)N3c4ccccc4Sc4ccccc43)nc(C)c2c1	nt	nt	nt	i	nt	nt	nt	nt
Cc1ccc(OCc2nnc(NC(=O)c3cccnc3)s2)cc1	i	i	i	i	i	i	nt	nt
COc1ccc2nc(N=Cc3c(C)[nH]n(-c4ccc(C)cc4C)c3=O)sc2c1	nt	nt	nt	i	nt	nt	nt	nt
Cc1nc2sccn2c(=O)c1S(=O)(=O)Nc1cccc(Cl)c1C	i	i	i	i	9.8	i	16	16
CCCN1C(=O)C2(C(C(=O)c3ccc(C)o3)=C(O)C(=O)N2CCCOC)c2ccccc21 (centres undefined)	i	i	i	i	9.2	i	18	22
COc1ccccc1C(=O)NC(CCSC)C(=O)NNC(=O)c1ccc(F)cc1 (centres undefined)	i	i	i	i	i	i	nt	nt
CCN(CC)c1ccc(C=NNC(=O)c2cnccn2)c(O)c1	nt	nt	nt	i	nt	nt	nt	nt
O=C(NCc1cccnc1)c1ccc(Cn2c(=S)[nH]c3ccc(Br)cc3c2=O)cc1	i	i	i	i	10	i	13	13
Cc1ccc(NC(=O)Cn2cc(C(=O)C3CC3)c3ccccc32)cc1	i	i	i	i	10	i	i	11
CC(=O)Nc1ccc(C(=O)Nc2nnc(CCc3ccccc3)s2)cc1	i	i	i	i	25	i	15	24
CCCOc1ccc(/C(O)=C2/C(=O)C(=O)N(c3ccccn3)C2c2ccc(OC)cc2)cc1C (centres undefined)	i	i	i	i	17	i	25	36
Cc1ccnc(N2CCCC(C(=O)Nc3ccc(C)c(C)c3)C2)n1 (centres undefined)	i	i	i	i	39	i	31	42
O=C(Nc1ccc(N2C(=O)C3CCCCC3C2=O)cc1Cl)c1cccs1 (centres undefined)	i	i	i	i	18	i	30	46
Cc1cc(Cl)ccc1OC(C)c1nnc(N)s1 (centres undefined)	i	i	nt	i	10	i	i	i
CC(=O)Oc1cccc(C=c2sc3nc(-c4ccco4)nn3c2=O)c1	nt	nt	nt	i	nt	nt	nt	nt
CCN=C1SC(C(N)=O)CC(=O)N1CC (centres undefined)	i	i	i	i	9.0	i	i	18
COc1ccccc1C1C(C(=O)c2cc3ccccc3o2)=C(O)C(=O)N1c1cc(C)on1 (centres undefined)	i	i	i	i	10	i	18	32
Cc1cccc(CCNS(=O)(=O)c2ccc3c(c2)oc(=O)n3C)c1	i	i	i	i	18	i	i	i
